In ChEMBL document CHEMBL1800059, “Spiroindane based amides as potent and selective MC4R agonists for the treatment of obesity” (Bioorg Med Chem Lett, 2010):
The source made the active and inactive calls. The rule behind the calls is not given here.

Tests used:
Melanocortin receptor 4 [1] = target: T1, Melanocortin receptor 4 (Homo sapiens, UniProt P32245); assay: Agonist activity at human MC4R expressed in CHO cells assessed as increase of alpha-MSH-stimulated cAMP release pretreated for 10 mins before alpha-MSH challenge measured after 40 mins relative to alpha-MSH; type: functional, cell-based
T1 sequence (P32245 whole entry): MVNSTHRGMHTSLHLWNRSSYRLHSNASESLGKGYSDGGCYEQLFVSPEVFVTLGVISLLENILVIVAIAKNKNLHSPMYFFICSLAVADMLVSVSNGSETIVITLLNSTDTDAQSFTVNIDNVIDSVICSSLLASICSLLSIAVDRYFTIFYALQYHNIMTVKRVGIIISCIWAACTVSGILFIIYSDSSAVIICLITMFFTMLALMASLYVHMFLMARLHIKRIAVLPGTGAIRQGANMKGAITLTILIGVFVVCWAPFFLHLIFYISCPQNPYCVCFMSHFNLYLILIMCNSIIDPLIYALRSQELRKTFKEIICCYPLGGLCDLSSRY
Procedure, shortened: (§1)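 Each value is the mean of at least three repeat measurements. Functional read-outs give EC50 with % maximal activation.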

Rattus norvegicus [2] = assay: Antiobesity activity in wild type 14 days diet-induced obese rat model assessed as reduction in body weight at 10 mg/kg, po BID; type: functional, organism-based; parameters: dose 10 mg/kg
[3] = Half life in Sprague-Dawley rat at 1 mg/kg, iv and 4 mg/kg, po; type: ADME, organism-based; settings: in vivo
[4] = Clearance in Sprague-Dawley rat at 1 mg/kg, iv and 4 mg/kg, po; type: ADME, organism-based; settings: in vivo
[5] = Agonist activity at human MC1bR expressed in CHO cells assessed as increase of alpha-MSH-stimulated cAMP release pretreated for 10 mins before alpha-MSH challenge measured after 40 mins relative to alpha-MSH; type: functional; procedure, shortened: as §1
[6] = Oral bioavailability in Sprague-Dawley rat at 4 mg/kg; type: ADME, organism-based; settings: in vivo
[7] = Agonist activity at human MC1bR expressed in CHO cells assessed as increase of alpha-MSH-stimulated cAMP release pretreated for 10 mins before alpha-MSH challenge measured after 40 mins; type: functional, cell-based; procedure, shortened: as §1
Melanocortin receptor 4 [8] = target: T1, Melanocortin receptor 4; assay: Displacement of [125I]-NDP-R-MSH from human MC4R expressed in CHO cells after 1.5 hrs by scintillation counting; type: cell-based; procedure, shortened: as §1
Melanocortin receptor 4 [9] = target: T1, Melanocortin receptor 4; assay: Agonist activity at human MC4R expressed in CHO cells assessed as increase of alpha-MSH-stimulated cAMP release pretreated for 10 mins before alpha-MSH challenge measured after 40 mins; type: functional, cell-based; procedure, shortened: as §1
Rattus norvegicus [10] = assay: Dose-normalized AUC in Sprague-Dawley rat at 1 mg/kg, iv and 4 mg/kg, po; type: ADME, organism-based; settings: in vivo
[11] = Volume of distribution at steady state in Sprague-Dawley rat at 1 mg/kg, iv and 4 mg/kg, po; type: ADME, organism-based; settings: in vivo, read-out: Vdss
Mus musculus [12] = assay: Antiobesity activity in wild type diet-induced obese mouse model assessed as reduction in body weight at 10 mg/kg, po; type: functional, organism-based; parameters: dose 10 mg/kg
Procedure, shortened: (§2)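 Wild-type and MC4R/3R knockout mice received a single oral dose of 10 mg/kg, with a vehicle-dosed group for each genotype. Food intake and body weight change were measured against vehicle.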

Mus musculus [13] = assay: Antiobesity activity in wild type diet-induced obese mouse model assessed as reduction in food intake at 10 mg/kg, po; type: functional, organism-based; parameters: dose 10 mg/kg; procedure, shortened: as §2
Rattus norvegicus [14] = assay: Antiobesity activity in wild type 14 days diet-induced obese rat model assessed as reduction in body weight at 20 mg/kg, po BID; type: functional, organism-based; parameters: dose 20 mg/kg
Procedure, shortened: (§3)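 Diet-induced obese rats were dosed orally twice daily for 14 days at 2, 6 or 20 mpk. Vehicle and orally dosed positive-control groups were included. Body weight was recorded daily and expressed as change in grams.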

Mus musculus [15] = assay: Antiobesity activity in MC4R/3R knockout diet-induced obese mouse model assessed as reduction in food intake at 10 mg/kg, po; type: functional, organism-based; parameters: dose 10 mg/kg; procedure, shortened: as §2
Rattus norvegicus [16] = assay: Antiobesity activity in wild type 14 days diet-induced obese rat model assessed as reduction in body weight at 6 mg/kg, po BID; type: functional, organism-based; parameters: dose 6 mg/kg; procedure, shortened: as §3
Mus musculus [17] = assay: Antiobesity activity in MC4R/3R knockout diet-induced obese mouse model assessed as reduction in body weight at 10 mg/kg, po; type: functional, organism-based; parameters: dose 10 mg/kg; procedure, shortened: as §2
Melanocortin receptor 3 = Melanocortin receptor 3 (Mus musculus, UniProt P33033); assay: Agonist activity at mouse MC3 receptor; type: functional
Chain of Melanocortin receptor 3 (P33033 whole entry): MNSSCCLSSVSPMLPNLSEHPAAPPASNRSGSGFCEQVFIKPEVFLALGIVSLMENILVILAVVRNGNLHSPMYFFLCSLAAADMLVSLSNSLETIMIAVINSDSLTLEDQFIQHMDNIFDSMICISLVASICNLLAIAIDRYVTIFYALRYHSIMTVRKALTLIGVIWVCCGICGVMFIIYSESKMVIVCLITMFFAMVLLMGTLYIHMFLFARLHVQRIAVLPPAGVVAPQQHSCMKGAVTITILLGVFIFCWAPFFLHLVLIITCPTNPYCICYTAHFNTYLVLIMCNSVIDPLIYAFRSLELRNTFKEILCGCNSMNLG

Row | Activity (Melanocortin receptor 4 [1]) | half-life [3] | clearance [4] | bioavailability [6] | EC50 [7] | IC50 (Melanocortin receptor 4 [8]) | EC50 (Melanocortin receptor 4 [9]) | AUC/dose (Rattus norvegicus [10]) | Vd [11] | EC50 (Melanocortin receptor 3) | Structure (SMILES) | Activity (Rattus norvegicus [2]) | Activity [5] | Activity (Mus musculus [12]) | Activity (Mus musculus [13]) | Activity (Rattus norvegicus [14]) | Activity (Mus musculus [15]) | Activity (Rattus norvegicus [16]) | Activity (Mus musculus [17])
1 | 97% |  |  |  |  |  |  |  |  |  | CC[C@H](NC(C)=O)c1cc(Cl)ccc1C1CCN(C(=O)[C@@H]2CN(C(C)(C)C)C[C@H]2c2ccc(F)cc2F)CC1 | Active |  |  |  |  |  |  | 
2 | 78% | 7.3 h | 21.8 mL/min/kg | 29% | 430 nM | 1.8 nM | 4.3 nM | 0.35 µM·h/mg/kg | 8.88 L/kg |  | Cc1cc2c(cc1Cl)C1(CCN(C(=O)[C@@H]3CN(C(C)(C)C)C[C@H]3c3ccc(F)cc3F)CC1)C[C@@H]2C(C)(C)C(=O)N1CC(F)(F)C1 |  | 46% |  |  |  |  |  | 
3 | 112% | 15.1 h | 9.1 mL/min/kg | 22% | 494 nM | 8.5 nM | 2.1 nM | 0.83 µM·h/mg/kg | 10.4 L/kg |  | CC(=O)N(C)C(C)(C)[C@@H]1CC2(CCN(C(=O)[C@@H]3CN(C(C)(C)C)C[C@H]3c3ccc(F)cc3F)CC2)c2cc(Cl)c(C)cc21 |  | 35% |  |  |  |  |  | 
4 | 109% |  |  |  | 1020 nM |  | 4.6 nM |  |  | 1700 nM | CC(=O)NC(C)(C)[C@@H]1CC2(CCN(C(=O)[C@@H]3CN(C(C)(C)C)C[C@H]3c3ccc(F)cc3F)CC2)c2cc(Cl)c(C)cc21 |  | 25% | Active | Active | Active | inactive | Active | inactive
